We go through 32 compounds from ChEMBL document CHEMBL1155924, “Achieving multi-isoform PI3K inhibition in a series of substituted 3,4-dihydro-2H-benzo[1,4]oxazines” (Bioorg Med Chem Lett, 2008).

Data set [1] addresses Phosphatidylinositol 4,5-bisphosphate 3-kinase catalytic subunit beta isoform (Homo sapiens, UniProt P42338). Put plainly: Inhibition of PI3K beta.
The target of data set [2] is Phosphatidylinositol 4,5-bisphosphate 3-kinase catalytic subunit gamma isoform (Homo sapiens, UniProt P48736). Kind of data set: Inhibition of PI3K gamma.
The target in data set [3] is T1, Phosphatidylinositol 4,5-bisphosphate 3-kinase catalytic subunit delta isoform (Homo sapiens, UniProt O00329).
T1 sequence (O00329 whole entry): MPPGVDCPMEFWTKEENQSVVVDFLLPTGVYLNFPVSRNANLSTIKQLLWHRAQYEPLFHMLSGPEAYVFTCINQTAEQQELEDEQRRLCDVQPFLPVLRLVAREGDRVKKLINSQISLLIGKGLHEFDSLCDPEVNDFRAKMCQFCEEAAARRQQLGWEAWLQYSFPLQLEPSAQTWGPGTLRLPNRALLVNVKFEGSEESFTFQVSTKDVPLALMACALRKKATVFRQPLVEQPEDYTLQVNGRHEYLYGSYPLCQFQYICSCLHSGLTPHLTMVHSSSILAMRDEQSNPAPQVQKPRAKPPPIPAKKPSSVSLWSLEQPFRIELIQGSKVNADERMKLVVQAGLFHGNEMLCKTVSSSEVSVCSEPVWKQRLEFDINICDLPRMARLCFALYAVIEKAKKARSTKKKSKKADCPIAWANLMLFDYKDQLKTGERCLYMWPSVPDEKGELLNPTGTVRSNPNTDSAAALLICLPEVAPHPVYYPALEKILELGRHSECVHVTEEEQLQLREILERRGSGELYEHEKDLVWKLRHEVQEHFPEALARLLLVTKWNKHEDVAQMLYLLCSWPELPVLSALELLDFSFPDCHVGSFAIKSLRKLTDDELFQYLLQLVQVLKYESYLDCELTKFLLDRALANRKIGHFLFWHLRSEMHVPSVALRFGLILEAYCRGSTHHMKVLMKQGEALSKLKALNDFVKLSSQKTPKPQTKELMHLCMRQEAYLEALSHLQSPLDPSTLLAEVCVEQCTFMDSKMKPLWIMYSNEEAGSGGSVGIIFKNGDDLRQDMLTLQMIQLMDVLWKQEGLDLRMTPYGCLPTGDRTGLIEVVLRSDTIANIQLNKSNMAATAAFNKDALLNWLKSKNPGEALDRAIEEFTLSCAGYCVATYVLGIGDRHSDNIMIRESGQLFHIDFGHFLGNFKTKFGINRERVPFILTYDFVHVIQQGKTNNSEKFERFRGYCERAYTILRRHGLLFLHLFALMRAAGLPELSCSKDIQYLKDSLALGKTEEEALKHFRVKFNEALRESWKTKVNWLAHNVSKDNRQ
Kind of data set: Inhibition of PI3K delta.

For data set [4], the target named is Phosphatidylinositol 4,5-bisphosphate 3-kinase catalytic subunit alpha isoform (Homo sapiens, UniProt P42336). Kind of data set: Inhibition of PI3K alpha.
The species entered for data set [5] is Homo sapiens. Kind of data set: Selectivity for human PI3K gamma over human PI3K delta.
In data set [6] the test system is Hepatocyte. Kind of data set: Clearance in rat hepatocyte assessed per mg of protein at 2 uM. The note with it: hepatocytes. In kind it is ADME, cell-based, Liver.
Data set [7] relates to Neutrophil. Kind of data set: Inhibition of fMLP-stimulated superoxide production in TNF alpha-primed human neutrophils by spectrophotometry. In kind it is functional, cell-based. The essentials:
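Human neutrophils were primed with TNFα and stimulated with fMLP, and cellular superoxide production was monitored. Inhibition values are quoted in nM.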

The nature of data set [8]: Clearance in rat microsomes assessed per mg of protein at 0.5 uM. The format is ADME, Liver, Microsome. As to conditions: for microsomal CLint at 0.5 µM: liver microsomes. On the technique in general: Liver microsomes are vesicles of endoplasmic reticulum, rich in cytochrome P450 enzymes.
The nature of data set [9]: Clearance in human microsomes assessed per mg of protein at 0.5 uM. In kind it is ADME, Microsome.

Phosphatidylinositol 4,5-bisphosphate 3-kinase catalytic subunit beta isoform, sequence (P42338 whole entry, canonical isoform): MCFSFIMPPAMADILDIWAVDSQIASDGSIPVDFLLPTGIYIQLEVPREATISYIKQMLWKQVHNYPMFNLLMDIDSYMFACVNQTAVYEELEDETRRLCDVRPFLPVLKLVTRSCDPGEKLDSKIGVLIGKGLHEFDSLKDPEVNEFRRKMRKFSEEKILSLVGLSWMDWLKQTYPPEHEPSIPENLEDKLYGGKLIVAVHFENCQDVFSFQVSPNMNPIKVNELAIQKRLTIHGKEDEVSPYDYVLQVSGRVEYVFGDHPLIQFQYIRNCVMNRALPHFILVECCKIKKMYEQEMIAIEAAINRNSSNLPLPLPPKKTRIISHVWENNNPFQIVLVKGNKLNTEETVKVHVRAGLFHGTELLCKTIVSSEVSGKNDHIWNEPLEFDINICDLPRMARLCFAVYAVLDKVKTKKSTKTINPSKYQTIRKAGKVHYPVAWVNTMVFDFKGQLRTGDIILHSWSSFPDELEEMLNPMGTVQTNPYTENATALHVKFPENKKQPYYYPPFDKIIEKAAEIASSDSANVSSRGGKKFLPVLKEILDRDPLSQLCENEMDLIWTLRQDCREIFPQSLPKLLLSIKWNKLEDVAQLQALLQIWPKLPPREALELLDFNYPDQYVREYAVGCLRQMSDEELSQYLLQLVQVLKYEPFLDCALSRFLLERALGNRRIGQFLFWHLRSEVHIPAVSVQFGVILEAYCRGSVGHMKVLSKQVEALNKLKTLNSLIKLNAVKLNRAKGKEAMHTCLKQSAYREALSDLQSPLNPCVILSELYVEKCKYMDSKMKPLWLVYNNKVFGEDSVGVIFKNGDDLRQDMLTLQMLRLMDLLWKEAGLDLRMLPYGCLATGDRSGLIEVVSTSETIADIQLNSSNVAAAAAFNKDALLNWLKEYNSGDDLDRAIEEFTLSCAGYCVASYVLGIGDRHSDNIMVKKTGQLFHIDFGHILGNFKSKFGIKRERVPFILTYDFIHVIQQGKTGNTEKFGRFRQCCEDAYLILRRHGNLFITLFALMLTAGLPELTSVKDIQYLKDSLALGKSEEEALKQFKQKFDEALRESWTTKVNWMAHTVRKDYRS
Phosphatidylinositol 4,5-bisphosphate 3-kinase catalytic subunit gamma isoform, sequence (P48736 whole entry, canonical isoform): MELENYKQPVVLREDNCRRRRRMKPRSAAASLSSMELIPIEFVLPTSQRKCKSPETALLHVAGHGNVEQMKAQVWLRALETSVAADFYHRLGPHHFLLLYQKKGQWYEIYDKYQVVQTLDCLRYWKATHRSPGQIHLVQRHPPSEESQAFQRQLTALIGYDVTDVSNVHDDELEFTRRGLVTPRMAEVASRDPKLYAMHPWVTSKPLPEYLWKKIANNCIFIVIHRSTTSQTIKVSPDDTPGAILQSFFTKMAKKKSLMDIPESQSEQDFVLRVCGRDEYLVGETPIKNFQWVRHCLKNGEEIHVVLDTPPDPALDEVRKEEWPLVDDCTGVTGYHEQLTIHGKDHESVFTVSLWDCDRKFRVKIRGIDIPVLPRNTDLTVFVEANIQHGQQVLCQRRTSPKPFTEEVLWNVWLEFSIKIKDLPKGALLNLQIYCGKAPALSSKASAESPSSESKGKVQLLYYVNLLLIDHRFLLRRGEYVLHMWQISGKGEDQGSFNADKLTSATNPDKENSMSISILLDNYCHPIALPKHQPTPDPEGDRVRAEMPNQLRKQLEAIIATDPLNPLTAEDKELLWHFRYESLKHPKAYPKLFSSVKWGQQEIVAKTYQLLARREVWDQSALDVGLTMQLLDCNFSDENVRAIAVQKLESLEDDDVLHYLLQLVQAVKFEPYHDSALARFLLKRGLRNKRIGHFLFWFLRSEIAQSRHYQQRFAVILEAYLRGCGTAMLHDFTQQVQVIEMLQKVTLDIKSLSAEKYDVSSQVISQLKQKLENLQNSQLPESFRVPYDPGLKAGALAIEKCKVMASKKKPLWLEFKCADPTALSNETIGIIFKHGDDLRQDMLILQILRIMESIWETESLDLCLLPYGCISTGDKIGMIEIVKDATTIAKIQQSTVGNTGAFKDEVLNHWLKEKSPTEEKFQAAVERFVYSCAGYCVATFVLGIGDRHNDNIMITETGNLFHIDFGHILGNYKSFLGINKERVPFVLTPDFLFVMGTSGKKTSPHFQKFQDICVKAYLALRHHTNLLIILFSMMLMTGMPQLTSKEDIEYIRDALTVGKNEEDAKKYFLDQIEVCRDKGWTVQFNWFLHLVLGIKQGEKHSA
Phosphatidylinositol 4,5-bisphosphate 3-kinase catalytic subunit alpha isoform, sequence (P42336 whole entry, canonical isoform): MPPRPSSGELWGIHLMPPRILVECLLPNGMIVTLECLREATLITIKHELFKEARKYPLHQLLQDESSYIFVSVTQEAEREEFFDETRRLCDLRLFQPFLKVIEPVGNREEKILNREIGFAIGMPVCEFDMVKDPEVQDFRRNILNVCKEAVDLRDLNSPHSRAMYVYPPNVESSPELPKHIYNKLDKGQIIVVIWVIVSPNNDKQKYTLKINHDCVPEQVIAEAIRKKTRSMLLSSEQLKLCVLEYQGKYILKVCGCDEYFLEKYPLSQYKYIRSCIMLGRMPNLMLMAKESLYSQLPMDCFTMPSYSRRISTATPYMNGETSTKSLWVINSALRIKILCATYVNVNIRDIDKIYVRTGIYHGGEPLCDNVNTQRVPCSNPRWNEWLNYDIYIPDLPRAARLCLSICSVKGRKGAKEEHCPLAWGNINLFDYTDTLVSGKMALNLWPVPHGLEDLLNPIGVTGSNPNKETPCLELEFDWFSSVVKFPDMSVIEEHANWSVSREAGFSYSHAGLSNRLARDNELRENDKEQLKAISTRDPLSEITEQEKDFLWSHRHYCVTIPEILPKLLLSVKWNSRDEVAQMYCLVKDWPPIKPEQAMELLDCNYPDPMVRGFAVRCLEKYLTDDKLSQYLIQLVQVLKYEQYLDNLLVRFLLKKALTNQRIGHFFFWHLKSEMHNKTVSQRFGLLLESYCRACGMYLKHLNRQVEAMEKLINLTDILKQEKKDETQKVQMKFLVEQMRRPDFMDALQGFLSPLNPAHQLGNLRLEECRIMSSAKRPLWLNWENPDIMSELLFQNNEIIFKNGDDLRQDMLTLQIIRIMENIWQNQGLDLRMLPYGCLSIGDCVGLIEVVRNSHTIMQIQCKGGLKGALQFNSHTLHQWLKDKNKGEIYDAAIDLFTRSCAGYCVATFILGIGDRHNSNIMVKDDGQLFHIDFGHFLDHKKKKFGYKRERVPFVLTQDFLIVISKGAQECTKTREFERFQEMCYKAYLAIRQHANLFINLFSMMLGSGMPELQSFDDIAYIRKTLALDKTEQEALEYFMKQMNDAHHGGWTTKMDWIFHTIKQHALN

Regarding `CN(C)Cc1ccc2c(c1)N(c1nc3c(s1)C(=O)NC(C)(C)C3)CCO2`, the IC50 (as a rule, the concentration that inhibits the measured activity by half) in data set [1] was 10300 nM; in data set [2], more than 20000 nM; in data set [3], 7570 nM; in data set [4], more than 20000 nM.
Consider `CC1(C)CC(=O)c2sc(N3CCOc4ccccc43)nc2C1`, for which the fold change (FC) in data set [5] stood at 2. For the same compound, the CL in data set [6] was 162 µL/min/mg. Moreover, the IC50 in data set [1] is 511 nM; in [7], 759 nM; in [2] it was 829 nM; in data set [3], 614 nM; in data set [4] it was 676 nM. Also, the microsomal CLint – broadly, the rate of metabolic loss divided by the concentration – at 0.5 µM is 220 µL/min/mg in data set [8] and 47 µL/min/mg in data set [9].
For the compound `CC1(C)Cc2nc(N3CCOc4ccc(Br)cc43)sc2C(=O)N1`, the IC50 was found to be 1620 nM in [1], 321 nM in data set [2], 153 nM in data set [3] and 1110 nM in data set [4].
In the case of `CC1(C)Cc2nc(N3CCOc4cnccc43)sc2C(=O)N1`, the IC50 in [3] is more than 20000 nM.
Consider `CC1(C)CC(=O)c2sc(N3CCOc4ccc(-c5ccccc5)cc43)nc2C1`, for which the IC50 turned out to be 7990 nM in [1]; 267 nM in data set [7]; 854 nM in data set [2]; 80 nM in [3]; 2670 nM in data set [4]. In addition, the clearance is 15 µL/min/mg in data set [8] (microsomes, 0.5 µM) and 18 µL/min/mg in [9] (0.5 µM).
`CC1(C)Cc2nc(N3CCOc4ccc(-c5ccn[nH]5)cc43)sc2C(=O)N1`: the IC50 is 1470 nM in data set [1], 145 nM in data set [2], 90 nM in [3] and 917 nM in [4].
`CC1(C)CC(=O)c2sc(N3CCOc4ccc(-c5ccncc5)cc43)nc2C1`: the IC50 amounted to 1050 nM in data set [1], 159 nM in data set [2], 94 nM in [3] and 825 nM in [4].
Turning to `Cn1cc(-c2ccc3c(c2)N(c2nc4c(s2)C(=O)CC(C)(C)C4)CCO3)cn1`, the CL in data set [6] turned out to be 8 µL/min/mg. Moreover, the IC50 in data set [1] amounted to 336 nM; in data set [7], 44 nM; in [2] it was 52 nM; in [3] it was 49 nM; in [4], 294 nM. The microsomal CLint at 0.5 µM in data set [8] is 39 µL/min/mg; in [9], 36 µL/min/mg.
As to `Cn1ccnc1-c1ccc2c(c1)N(c1nc3c(s1)C(=O)NC(C)(C)C3)CCO2`, the IC50 in data set [1] is 3520 nM; in data set [2], 819 nM; in [3], 285 nM; in data set [4] it was 2900 nM.
With `CC1(C)Cc2nc(N3CCOCC3)sc2C(=O)N1`, the CL in data set [6] stood at 1 µL/min/mg. Also, the IC50 in [1] is 450 nM; in [7] it was 2960 nM; in data set [2], 5280 nM; in data set [3] it was 722 nM; in data set [4], 2370 nM. In addition, the microsomal CLint at 0.5 µM in data set [9] is 1 µL/min/mg.
As for `Cc1ccc2c(c1)OCCN2c1nc2c(s1)C(=O)NC(C)(C)C2`, the results for the IC50 in [1], in data set [2] and in data set [3] were 1620 nM, 531 nM and 605 nM, respectively.
On to `CC1(C)Cc2nc(N3CCOc4ccc(-c5cnc[nH]5)cc43)sc2C(=O)N1`, for which the IC50 is 727 nM in data set [1], 163 nM in data set [2], 81 nM in [3] and 736 nM in data set [4].
As for `CC1(C)Cc2nc(N3CCOc4cc(F)ccc43)sc2C(=O)N1`, the half-inhibitory concentration (IC50) in data set [1] was determined as 1240 nM; in [2], 357 nM; in [3], 783 nM.
Take `CC1(C)CC(=O)c2sc(N3CCOc4ccc(-c5cccnc5)cc43)nc2C1`: the IC50 was determined as 376 nM in data set [1], 113 nM in data set [2], 20 nM in data set [3] and 172 nM in data set [4].
With `CC1(C)Cc2nc(N3CCOc4ccc(-c5ccccc5)cc43)sc2C(=O)N1`, the IC50 was determined as 3660 nM in [1], 573 nM in data set [7], 80 nM in data set [2] and 50 nM in data set [3]. Further, the figures for the microsomal CLint at 0.5 µM in data set [8] and in [9] were 39 µL/min/mg and 21 µL/min/mg, respectively.
With `CC1(C)CC(=O)c2sc(N3CCOc4cc(-c5ccccc5)ccc43)nc2C1`, the figures for the IC50 in data set [2], in [3] and in [4] were more than 20000 nM, 1050 nM and more than 20000 nM, respectively.
As to `CC1(C)CC(=O)c2sc(N3CCOCC3)nc2C1`, in data set [6], the CL was 7 µL/min/mg. This compound registered a microsomal CLint at 0.5 µM in data set [8] of 6 µL/min/mg.
Consider `CC1(C)CC(=O)c2sc(N3CCOc4ncccc43)nc2C1`, for which the IC50 in [1] was found to be 5310 nM; in data set [2], 6650 nM; in [3], 5730 nM; in data set [4], 11300 nM.
The corresponding values for `Cc1ccc2c(c1)N(c1nc3c(s1)C(=O)NC(C)(C)C3)CCO2` are 964 nM, 617 nM, 357 nM and 1810 nM.
For the compound `CC(=O)c1ccc2c(c1)N(c1nc3c(s1)C(=O)NC(C)(C)C3)CCO2`, the IC50 was 1450 nM in data set [1], 318 nM in [2] and 366 nM in data set [3].
Consider `CC1(C)CC(=O)c2sc(N3CCOc4cc(Br)ccc43)nc2C1`, for which the IC50 in data set [1] amounted to 5340 nM; in data set [2], 3130 nM; in data set [3], 549 nM; in data set [4], 2850 nM.
In [5], `CC1(C)Cc2nc(N3CCOc4ccccc43)sc2C(=O)N1` came in with a fold change (FC) of 2. Moreover, the IC50 in data set [1] came to 1230 nM; in [2] it was 959 nM; in data set [3], 1630 nM.
`CC1(C)Cc2nc(N3CCOc4ccc(-c5ncccn5)cc43)sc2C(=O)N1`: the concentration for half-maximal inhibition (IC50) is 623 nM in data set [1], 189 nM in data set [2], 123 nM in data set [3] and 791 nM in [4].
For `Cc1ccc(-c2ccc3c(c2)N(c2nc4c(s2)C(=O)CC(C)(C)C4)CCO3)cn1`, the IC50 in [1] was determined as 308 nM; in [2], 73 nM; in [3] it was 26 nM; in data set [4] it was 164 nM. In addition, the microsomal CLint at 0.5 µM amounted to 25 µL/min/mg in data set [8] and 48 µL/min/mg in [9].
For the compound `CC1(C)CC(=O)c2sc(N3CCOc4ccc(-c5cn[nH]c5)cc43)nc2C1`, the IC50 in data set [1] was 298 nM; in [2] it was 77 nM; in data set [3], 17 nM; in data set [4] it was 188 nM.
For the compound `Cc1nc(-c2ccc3c(c2)N(c2nc4c(s2)C(=O)NC(C)(C)C4)CCO3)c[nH]1`, the IC50 in data set [1] is 325 nM; in data set [2] it was 107 nM; in data set [3], 51 nM; in data set [4], 636 nM.
For `COc1ccc2c(c1)OCCN2c1nc2c(s1)C(=O)NC(C)(C)C2`, in that order: 1590 nM, 440 nM, 230 nM and 1130 nM.
Turning to `Cc1cccc2c1OCCN2c1nc2c(s1)C(=O)NC(C)(C)C2`, the IC50 in [3] came to 15300 nM.
Consider `CC1(C)Cc2nc(N3CCOc4c(F)cccc43)sc2C(=O)N1`, for which the IC50 in data set [1] was found to be 11700 nM; in data set [2], 16800 nM; in [3], 11200 nM.
For `CC1(C)Cc2nc(N3CCOc4ccc(C5CC5)cc43)sc2C(=O)N1`, in that order: 834 nM, 210 nM and 155 nM.
In the case of `CC1(C)CC(=O)c2sc(N3CCOc4ccc(Br)cc43)nc2C1`, the IC50 in data set [1] was found to be 1920 nM; in [2] it was 829 nM; in [3], 249 nM; in data set [4] it was 1970 nM.
The corresponding values for `CC1(C)CC(=O)c2sc(N3CCOc4ccc(-c5ccccn5)cc43)nc2C1` are 2000 nM, 258 nM, 74 nM and 677 nM.
